# Source: PMC3483416 (Archives of biochemistry and biophysics, 2012)
# Read-outs that look alike come from different tables or passages of the source.
# Columns and labels:
# [1] = Analytical light scattering; type: physicochemical; conditions: for Mw (weighted-average molar mass): Superdex 200, 10°C; for P (population of species): integration of elution peak
# Outline: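 Full-length His-tagged human BclXL, 50 μM starting concentration, run on Superdex 200 SEC at 1 ml/min and 10 °C in 50 mM buffer (pH 4–10) with 100 mM NaCl, 1 mM EDTA and 5 mM β-mercaptoethanol. Inline triple-angle SLS, 90° DLS and refractive-index concentration detection. Mw, Mn and Rg from Zimm treatment; Rh from autocorrelation fit. Errors one SD, ≥3 independent runs.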
# [2] = type: physicochemical; conditions: 50μM BclXL, 1°C/min
# [3] = Far-UV CD of BclXL; type: physicochemical; conditions: 5μM BclXL, 25°C
# Outline: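 Far-UV spectra of 5 μM full-length human BclXL in 50 mM acetate (pH 4), phosphate (pH 6), Tris (pH 8) or CAPS (pH 10). 25 °C; 2-mm quartz cuvette; 190–250 nm; 2-nm slit; 10 nm/min scan. Buffer reference spectra subtracted. At least three repeats.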
# [4] = Steady-state intrinsic tryptophan fluorescence of BclXL; type: physicochemical; conditions: 5μM BclXL, excitation 290nm, 25 °C
# Outline: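 Tryptophan emission of 5 μM full-length human BclXL (N-His, E. coli-expressed) alone in 50 mM acetate pH 4, phosphate pH 6, Tris pH 8 or CAPS pH 10. 25 °C, 10-mm cuvette; excitation 290 nm; emission scanned 300–500 nm; 2.5-nm bandwidths. Spectra corrected against buffer reference. At least three repeats.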
# [5] = ANS fluorescence in the presence of BclXL; type: binding; conditions: for ANS fluorescence enhancement: 5μM BclXL, excess ANS, excitation 375nm, 25 °C
# Outline: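 Full-length human BclXL (residues 1–233, N-His, E. coli-expressed, Ni-NTA purified) at 5 μM with excess ANS in 50 mM acetate pH 4, phosphate pH 6, Tris pH 8 or CAPS pH 10. 25 °C; excitation 375 nm; emission 400–600 nm; 2.5-nm bandwidths. ANS-alone background subtracted. Enhancement = (Φ−Φo)/Φo × 100%, where Φ is the integrated spectral area. At least three repeats.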
# [6] = Acrylamide quenching of BclXL intrinsic fluorescence; type: physicochemical; conditions: 5μM BclXL, excess acrylamide, 25 °C
# Outline: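 Intrinsic fluorescence quenching: 5 μM His-tagged full-length human BclXL with excess acrylamide in 50 mM acetate (pH 4), phosphate (pH 6), Tris (pH 8) or CAPS (pH 10). 25 °C, 10-mm cuvette; excitation 290 nm; emission 300–500 nm; 2.5-nm bandwidths. […] Q = (Φo−Φ)/Φo × 100% from integrated spectral areas. At least three repeats.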
# [7] = Near-UV CD of BclXL; type: physicochemical; conditions: 30μM BclXL, 25°C
# Outline: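 Near-UV spectra recorded on 30 μM His-tagged full-length human BclXL in 50 mM acetate pH 4, phosphate pH 6, Tris pH 8 or CAPS pH 10. 25 °C; 10-mm quartz cuvette; 260–340 nm; 2-nm slit; 10 nm/min. Spectra normalized against buffer references. At least three repeats.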
# [8] = Dimer, pH 6, ± SD, n at least 3
# [9] = Dimer, pH 8, ± SD, n at least 3
# [10] = Dimer, pH 10, ± SD, n at least 3
# [11] = Megamer, pH 4, ± SD, n at least 3
# [12] = Monomer, pH 6, ± SD, n at least 3
# [13] = Monomer, pH 8, ± SD, n at least 3
# [14] = Multimer, pH 6, ± SD, n at least 3
# [15] = Multimer, pH 8, ± SD, n at least 3
# [16] = Multimer, pH 10, ± SD, n at least 3
# [17] = Polymer, pH 6, ± SD, n at least 3
# [18] = Polymer, pH 8, ± SD, n at least 3
# [19] = Polymer, pH 10, ± SD, n at least 3
substance,measurement,setting,value
"full-length BclXL: Full-length human BclXL (residues 1-233), N-terminal His-tag, expressed in Escherichia coli",Mw (weighted-average molar mass),"[1]; Dimer, pH 6, phosphate, 50μM loaded, ± SD, n at least 3",61 ± 3 kD
same,P (population of species),"[1]; Dimer, pH 6",11%
same,Mn (number-average molar mass),[1]; [8],59 ± 2 kD
same,Mw/Mn,[1]; [8],1.02 ± 0.01
same,Rh (weighted-average hydrodynamic radius),[1]; [8],49 ± 4 Å
same,Mw (weighted-average molar mass),"[1]; Dimer, pH 8, Tris, 50μM loaded, ± SD, n at least 3",62 ± 4 kD
same,P (population of species),"[1]; Dimer, pH 8",5%
same,Mn (number-average molar mass),[1]; [9],61 ± 2 kD
same,Mw/Mn,[1]; [9],1.01 ± 0.01
same,Rh (weighted-average hydrodynamic radius),[1]; [9],48 ± 2 Å
same,Mw (weighted-average molar mass),"[1]; Dimer, pH 10, CAPS, 50μM loaded, ± SD, n at least 3",61 ± 3 kD
same,P (population of species),"[1]; Dimer, pH 10",5%
same,Mn (number-average molar mass),[1]; [10],60 ± 3 kD
same,Mw/Mn,[1]; [10],1.02 ± 0.01
same,Rh (weighted-average hydrodynamic radius),[1]; [10],49 ± 3 Å
same,Mw (weighted-average molar mass),"[1]; Megamer, pH 4, acetate, 50μM loaded, ± SD, n at least 3",33805 ± 2821 kD
same,Mn (number-average molar mass),"[1]; Megamer, pH 4, 50μM loaded, 10°C, ± SD, n at least 3",33085 ± 2623 kD
same,P (population of species),"[1]; Megamer, pH 4",100%
same,Mw/Mn,[1]; [11],1.02 ± 0.01
same,Rg (weighted-average radius of gyration),[1]; [11],783 ± 86 Å
same,Rg/Rh,[1]; [11],2.40 ± 0.16
same,Rh (weighted-average hydrodynamic radius),[1]; [11],324 ± 23 Å
same,Mw (weighted-average molar mass),"[1]; Monomer, pH 6, phosphate, 50μM loaded, ± SD, n at least 3",32 ± 2 kD
same,P (population of species),"[1]; Monomer, pH 6",31%
same,Mn (number-average molar mass),[1]; [12],31 ± 2 kD
same,Mw/Mn,[1]; [12],1.01 ± 0.01
same,Rh (weighted-average hydrodynamic radius),[1]; [12],26 ± 1 Å
same,Mw (weighted-average molar mass),"[1]; Monomer, pH 8, Tris, 50μM loaded, ± SD, n at least 3",31 ± 1 kD
same,P (population of species),"[1]; Monomer, pH 8",7%
same,Mn (number-average molar mass),[1]; [13],30 ± 2 kD
same,Mw/Mn,[1]; [13],1.00 ± 0.00
same,Rh (weighted-average hydrodynamic radius),[1]; [13],34 ± 2 Å
same,Mw (weighted-average molar mass),"[1]; Monomer, pH 10, CAPS, 50μM loaded, ± SD, n at least 3",31 ± 2 kD
same,P (population of species),"[1]; Monomer, pH 10",9%
same,Mw (weighted-average molar mass),"[1]; Multimer, pH 6, phosphate, 50μM loaded, ± SD, n at least 3",595 ± 45 kD
same,P (population of species),"[1]; Multimer, pH 6",37%
same,Mn (number-average molar mass),[1]; [14],577 ± 39 kD
same,Mw/Mn,[1]; [14],1.03 ± 0.02
same,Rg (weighted-average radius of gyration),[1]; [14],141 ± 5 Å
same,Rg/Rh,[1]; [14],1.47 ± 0.02
same,Rh (weighted-average hydrodynamic radius),[1]; [14],95 ± 3 Å
same,Mw (weighted-average molar mass),"[1]; Multimer, pH 8, Tris, 50μM loaded, ± SD, n at least 3",364 ± 32 kD
same,P (population of species),"[1]; Multimer, pH 8",51%
same,Mn (number-average molar mass),[1]; [15],325 ± 33 kD
same,Mw/Mn,[1]; [15],1.11 ± 0.01
same,Rg (weighted-average radius of gyration),[1]; [15],98 ± 4 Å
same,Rg/Rh,[1]; [15],1.08 ± 0.02
same,Rh (weighted-average hydrodynamic radius),[1]; [15],90 ± 2 Å
same,Mw (weighted-average molar mass),"[1]; Multimer, pH 10, CAPS, 50μM loaded, ± SD, n at least 3",461 ± 21 kD
same,P (population of species),"[1]; Multimer, pH 10",50%
same,Mn (number-average molar mass),[1]; [16],448 ± 23 kD
same,Mw/Mn,[1]; [16],1.03 ± 0.01
same,Rg (weighted-average radius of gyration),[1]; [16],131 ± 5 Å
same,Rg/Rh,[1]; [16],1.21 ± 0.01
same,Rh (weighted-average hydrodynamic radius),[1]; [16],108 ± 4 Å
same,Mw (weighted-average molar mass),"[1]; Polymer, pH 6, phosphate, 50μM loaded, ± SD, n at least 3",3521 ± 292 kD
same,P (population of species),"[1]; Polymer, pH 6",21%
same,Mn (number-average molar mass),[1]; [17],3101 ± 201 kD
same,Mw/Mn,[1]; [17],1.13 ± 0.03
same,Rg (weighted-average radius of gyration),[1]; [17],230 ± 12 Å
same,Rg/Rh,[1]; [17],1.22 ± 0.02
same,Rh (weighted-average hydrodynamic radius),[1]; [17],187 ± 9 Å
same,Mw (weighted-average molar mass),"[1]; Polymer, pH 8, Tris, 50μM loaded, ± SD, n at least 3",3729 ± 246 kD
same,P (population of species),"[1]; Polymer, pH 8",37%
same,Mn (number-average molar mass),[1]; [18],3226 ± 236 kD
same,Mw/Mn,[1]; [18],1.15 ± 0.02
same,Rg (weighted-average radius of gyration),[1]; [18],218 ± 12 Å
same,Rg/Rh,[1]; [18],1.15 ± 0.03
same,Rh (weighted-average hydrodynamic radius),[1]; [18],188 ± 11 Å
same,Mw (weighted-average molar mass),"[1]; Polymer, pH 10, CAPS, 50μM loaded, ± SD, n at least 3",3189 ± 229 kD
same,P (population of species),"[1]; Polymer, pH 10",36%
same,Mn (number-average molar mass),[1]; [19],3018 ± 212 kD
same,Mw/Mn,[1]; [19],1.06 ± 0.02
same,Rg (weighted-average radius of gyration),[1]; [19],232 ± 13 Å
same,Rg/Rh,[1]; [19],1.14 ± 0.02
same,Rh (weighted-average hydrodynamic radius),[1]; [19],202 ± 7 Å
same,mass of megamer,[1]; acidic conditions (pH 4),"~ 34,000 kD"
same,monomeric units in megadalton oligomer,[1]; acidic conditions (pH 4),more than 1000 monomeric units
same,Mw/Mn,"[1]; megadalton oligomer, pH 4, text",< 1.05
same,Mw/Mn,[1]; monomeric and dimeric forms,< 1.05
same,Rg/Rh,[1]; multimer and polymer,> 1.05
same,mass of monomer,[1]; pH 6 and higher,~ 31 kD
same,melting temperature (no melting transition up to),"[2]; pH 4, 50mM buffer, 3atm",> 120 °C
same,"melting temperature (Tm), first transition","[2]; pH 6, attributed to dissociation of dimer into monomers",around 55 °C
same,"melting temperature (Tm), second transition","[2]; pH 6, attributed to unfolding of monomers",~70 °C
same,"melting temperature (Tm), first transition","[2]; pH 10, dissociation of dimer into monomers",around 60 °C
same,"melting temperature (Tm), second transition","[2]; pH 10, unfolding of monomers",~90 °C
same,intensity of far-UV spectrum,[3]; pH 4-10,steadily increases with increasing pH
same,"far-UV CD band, first",[3]; all pH conditions,around 208 nm
same,"far-UV CD band, second",[3]; all pH conditions,~222 nm
same,intrinsic fluorescence vs pH,"[4]; pH 4, 6, 8, 10","drops as the pH changes from 4 to 6, it undergoes substantial enhancement at pH 8 only to drop again at pH 10"
same,tryptophan emission maximum,[4]; pH-independent,around 338 nm
same,ANS emission maximum upon binding to BclXL,[5]; blue-shifted from 515nm in water,around 475 nm
same,ANS fluorescence enhancement,[5]; pH 4,~15 fold
same,ANS fluorescence enhancement,[5]; pH 6,2 fold
same,ANS fluorescence enhancement,[5]; pH 8,about 5 fold
same,ANS fluorescence enhancement,[5]; pH 10,about 5 fold
same,fluorescence quenching by acrylamide vs pH,[6],optimal quenching occurs at pH 6
same,near-UV CD signal,[7]; acidic pH (pH 4),substantially attenuated
same,near-UV CD signal,[7]; alkaline conditions (pH 8 and 10),also attenuated
same,near-UV CD signal,[7]; pH 6,strong near-UV CD signal
